# Measured values from different studies.
# Compare with care: the assays were run in different laboratories.
# Organism: Mycobacterium tuberculosis variant bovis BCG
# Observed: microbial growth
Structure (SMILES),strain,time,quantity,value
COc1ccc(C=CC(=O)c2ccc(F)cc2)cc1OC,BCG,7 days,MIC,25 µg/mL
CCCNc1cnc(C(=O)O)cn1,ATCC35734 BCG,5 days,IC50,700 µM
COc1ccc(C=CC(=O)c2ccc(C)cc2)cc1OC,BCG,7 days,MIC,25 µg/mL
C=CC(c1ccc(-c2ccc3c(c2)OCO3)cc1F)n1ccnc1 (stereo not drawn),BCG,,MIC50,> 30 µM
COc1ccc(C=CC(=O)c2cccc([N+](=O)[O-])c2)cc1OC,BCG,7 days,MIC,100 µg/mL
c1ccc(COc2ccc(CNCc3ccncc3)cc2)cc1,ATCC35734 BCG,,MIC,> 62.5 µM
C=CC(c1ccc(-c2ccc(O)c(Cl)c2)cc1)n1ccnc1 (stereo not drawn),BCG,,MIC50,49.9 µM
NNC(=O)c1ccncc1,ATCC35734 BCG,,MIC,≤ 0.25 µM
C=CC(c1ccc(-c2ccc(C#N)cc2)cc1)n1ccnc1 (stereo not drawn),BCG,,MIC50,9.2 µM
COc1ccc(C=CC(=O)c2ccccc2)cc1OC,BCG,7 days,MIC,6.25 µg/mL
C=CC(c1ccc(-c2ccc3c(c2)OCO3)cc1)n1ccnc1 (stereo not drawn),BCG,,MIC50,20 µM
Fc1ccc(COc2cccc(CNCc3cccnc3)c2)cc1,ATCC35734 BCG,,MIC,> 62.5 µM
Nc1nccnc1C(=O)O,ATCC35734 BCG,5 days,IC50,800 µM
Fc1ccc(COc2ccc(CNCc3ccccc3)cc2)cc1,ATCC35734 BCG,,MIC,> 62.5 µM
COc1ccc(C=CC(=O)c2ccc([N+](=O)[O-])cc2)cc1OC,BCG,7 days,MIC,200 µg/mL
